# In ChEMBL document CHEMBL1122741, “Substituted 5,6-dihydrofuro[3,2-f]-1,2-benzisoxazole-6-carboxylic acids: high-ceiling diuretics with uricosuric activity” (J Med Chem, 1984):
# Active and inactive are the calls of the source. No cut-off for these calls is given here.
# Experiments:
# [1] = tested on: Rattus norvegicus; assay: ED2(natriuretic potency) is the oral dose(mg/kg) required to produce an excretion of 2 milliequivalents of Na+per kilogram during 0-4 hr in female rats (Highest dose tested was 100 mg/kg); Inactive; assay type: functional, organism-based; design: dose 100 mg/kg
# Summary of the method: (§1)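 Female Sprague-Dawley rats, 175-225 g, on sucrose and water for 18 h, given 5 mg DOCA sc 2 h before dosing. Compound in 0.2% methylcellulose given by gavage at 2 mL/kg, then a 30 mL/kg load of 0.34% NaCl/0.69% KCl. Individual metabolism cages, urine collected 0-4 h for Na+, K+, Cl-. Two-stage two-dose screen at 2 rats/dose, then at least four doses at 4 rats/dose. ED2 taken from regression of Na+ excretion against log dose.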
# [2] = tested on: Mus musculus; assay: ED6 (natriuretic potency) is the oral dose(mg/kg) required to produce an excretion of 6 milliequivalents of Na+per kilogram during 0-4 hr in male mice (Highest dose tested was 50 mg/kg); assay type: functional
# Summary of the method: (§2)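 Male mice, 16-30 g, fed ad libitum beforehand. Compound in 0.2% hydroxypropylmethylcellulose given po at 10 mL/kg, then 0.9% saline po at 3% of body weight. Five mice pooled per metabolism cage, four cages per dose. Combined urine collected 0-4 h and assayed for Na+, K+, Cl-, uric acid as mequiv/kg per cage. ED6 from regression of Na+ against log dose.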
# [3] = tested on: Canis familiaris; assay: ED5(natriuretic potency) is the oral dose(mg/kg) required to produce an excretion of 5 milliequivalents of Na+per kilogram during 0-6 hr in female dogs (Highest dose tested was 30 mg/kg); assay type: functional, Canis lupus familiaris
# Summary of the method: (§3)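 Female dogs, conscious, one oral dose per dog per experiment. Urine collected and centrifuged; venous plasma drawn at each collection time. Samples assayed for Na+, K+, Cl-, urate and glucose by standard methods. Cumulative Na+ output expressed as mequiv/kg over 6 h, at least two dogs/dose. ED5 read from regression of Na+ excretion against log dose.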
# [4] = tested on: Mus musculus; assay: ED6 (natriuretic potency) is the oral dose(mg/kg) required to produce an excretion of 6 milliequivalents of Na+per kilogram during 0-4 hr in male mice (Highest dose tested was 50 mg/kg); Inactive; assay type: functional, organism-based; design: dose 50 mg/kg; summary of the method: as §2
# [5] = tested on: Rattus norvegicus; assay: ED2(natriuretic potency) is the oral dose(mg/kg) required to produce an excretion of 2 milliequivalents of Na+per kilogram during 0-4 hr in female rats (Highest dose tested was 100 mg/kg); assay type: functional; summary of the method: as §1
# [6] = tested on: Canis familiaris; assay: ED5(natriuretic potency) is the oral dose(mg/kg) required to produce an excretion of 5 milliequivalents of Na+per kilogram during 0-6 hr in female dogs (Highest dose tested was 30 mg/kg); Inactive; assay type: functional, organism-based; design: dose 30 mg/kg; conditions: Canis lupus familiaris; summary of the method: as §3
# [7] = tested on: Mus musculus; assay: Na+ excretion mequiv /kg in saline-loaded mice administered at a dose 2 […] perorally; assay type: ADME, organism-based; conditions: in vivo, po
# Summary of the method: (§4)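 Saline-loaded male mice, 16-30 g. Compound po in 0.2% hydroxypropylmethylcellulose at 10 mL/kg, vehicle alone for controls, followed by 0.9% saline po at 3% of body weight. Doses were 0.3-250 mg/kg po. Five mice per metabolism cage, four cages per dose, pooled urine collected for 4 h. Na+ reported as mean ± SEM mequiv/kg; ANOVA with Duncan's test or unpaired t test against control.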
# [8] = tested on: Mus musculus; assay: Na+ excretion mequiv /kg in saline-loaded mice administered at a dose 10 […] perorally; assay type: ADME, organism-based; conditions: in vivo, po; summary of the method: as §4
# [9] = tested on: Canis familiaris; assay: Na+ excretion mequiv /kg in 6 conscious female dogs administered perorally during 0-6 hr; assay type: ADME, organism-based, Canis lupus familiaris; conditions: dog, in vivo, po
# Summary of the method: (§5)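 Conscious female dogs dosed at 3 mg/kg po, except one reference at 10 mg/kg, one dose per dog. Urine collected to 6 h and centrifuged; heparinized venous plasma taken at each collection. Na+ and urate measured by standard methods, mean ± SEM over 0-6 h. Compared with vehicle by ANOVA/Duncan's test or unpaired t test.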
# [10] = tested on: Mus musculus; assay: Na+ excretion mequiv /kg in saline-loaded mice administered at a dose 50 […] perorally; assay type: ADME, organism-based; conditions: in vivo, po; summary of the method: as §4
# [11] = species: Canis familiaris; assay: urate excreted in female dogs during 0-6 hr; assay type: ADME, organism-based, Canis lupus familiaris; conditions: dog, in vivo; summary of the method: as §5
# [12] = urate excreted in 4 Cebus monkey''s during 0-6 hr; assay type: ADME; conditions: in vivo
# Summary of the method: (§6)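 Male and female Cebus monkeys, 4-6 per group, fasted for 6 h after dosing, water ad libitum. 20 mg/kg in 0.2% hydroxypropylmethylcellulose at 1.0 mL/kg by nasogastric tube, then water load of 5% body weight. Urine collected in metabolism pans at 2, 6 and 24 h and assayed for uric acid. Urate in mg/kg over 0-6 h, mean ± SEM.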
# [13] = urate excreted in 6 Cebus monkey''s during 0-6 hr; assay type: ADME; conditions: in vivo; summary of the method: as §6
# [14] = tested on: Canis familiaris; assay: Na+ excretion mequiv /kg in conscious female dogs administered perorally during 0-6 hr; assay type: ADME, organism-based, Canis lupus familiaris; conditions: dog, in vivo, po; summary of the method: as §5
# [15] = Urate excreted in 6 Cebus monkey''s during 0-6 hr; assay type: ADME; conditions: in vivo; summary of the method: as §6
# [16] = species: Canis familiaris; assay: Urate excreted in female dogs during 0-6 hr; assay type: ADME, organism-based, Canis lupus familiaris; conditions: dog, in vivo; summary of the method: as §5
# [17] = tested on: Mus musculus; assay: Na+ excretion mequiv[…] in saline-loaded mice administered at a dose 10 […] perorally; assay type: ADME, organism-based; conditions: in vivo, po; summary of the method: as §4
# [18] = tested on: Mus musculus; assay: Na+ excretion mequiv/kg in saline-loaded mice administered at a dose 2 […] perorally; assay type: ADME, organism-based; conditions: in vivo, po; summary of the method: as §4
# [19] = tested on: Mus musculus; assay: Na+ excretion mequiv[…] in saline-loaded mice administered at a dose 10 […] perorally* -significantly different from control(p<0.05) and Duncan's test; assay type: ADME, organism-based; conditions: in vivo, po; summary of the method: as §4
# [20] = tested on: Mus musculus; assay: Na+ excretion mequiv/kg in saline-loaded mice administered at a dose 30 […] perorally; assay type: ADME, organism-based; conditions: in vivo, po; summary of the method: as §4
# [21] = tested on: Mus musculus; assay: Na+ excretion mequiv/kg in saline-loaded mice administered at a dose 3 […] perorally; assay type: ADME, organism-based; conditions: in vivo, po; summary of the method: as §4
# [22] = tested on: Mus musculus; assay: Na+ excretion mequiv/kg in 4 saline-loaded mice administered at a dose 50 […] perorally; assay type: ADME, organism-based; conditions: in vivo, po; summary of the method: as §4
# [23] = tested on: Mus musculus; assay: Na+ excretion mequiv/kg in saline-loaded mice administered at a dose 10 […] perorally; assay type: ADME, organism-based; conditions: in vivo, po; summary of the method: as §4
# [24] = species: Canis familiaris; assay: urate excreted in 4 female dogs during 0-6 hr; assay type: ADME, organism-based, Canis lupus familiaris; conditions: dog, in vivo; summary of the method: as §5
# [25] = tested on: Canis familiaris; assay: Na+ excretion mequiv/kg in 4 conscious female dogs administered perorally during 0-6 hr; assay type: ADME, organism-based, Canis lupus familiaris; conditions: dog, in vivo, po; summary of the method: as §5
structure (smiles),measurement,setting,value
OCC1Cc2cc3c(-c4ccccc4F)noc3c(Cl)c2O1 (configuration not stated),ED2,[1],inactive
same,ED6,[2],30 mg/kg
same,ED5,[3],21 mg/kg
O=C(O)C1Cc2cc3c(-c4ccc(O)cc4)noc3c(Cl)c2O1 (configuration not stated),ED6,[4],inactive
same,ED2,[5],190 mg/kg
O=C(O)C1Cc2cc3c(-c4ccccc4F)noc3c(Br)c2O1 (configuration not stated),ED2,[5],117.5 mg/kg
same,ED6,[2],9.9 mg/kg
CC(C)Cc1noc2c(Cl)c3c(cc12)CC(C(=O)O)O3 (configuration not stated),ED5,[6],inactive
same,ED2,[5],0.23 mg/kg
same,ED6,[2],0.47 mg/kg
CCOC(=O)C1Cc2cc3c(-c4ccccc4F)noc3c(Cl)c2O1 (configuration not stated),ED6,[4],inactive
same,ED2,[1],inactive
N#CC1Cc2cc3c(-c4ccccc4F)noc3c(Cl)c2O1 (configuration not stated),ED6,[4],inactive
same,ED2,[1],inactive
O=C(O)C1Cc2cc3c(-c4ccccc4F)noc3c(Cl)c2O1 (stereo in doubt; 15k),Na+ excretion,[7],4.2 m equiv kg-1
same,ED2,[5],40 mg/kg
same,Na+ excretion,[8],8.2 m equiv kg-1
same,Na+ excretion,[9],8.18 m equiv kg-1
same,Na+ excretion,[10],11.9 m equiv kg-1
same,Excretion,[11],0.82 mg/kg
same,Excretion,[12],7.08 mg/kg
same,ED6,[2]; 50 mg/kg,4.2 mg/kg
same,ED5,[3]; 30 mg/kg,0.6 mg/kg
O=C(O)C1Cc2cc3c(-c4ccccc4F)noc3c(Cl)c2O1 (stereo in doubt; 29),Na+ excretion,[7],5.5 m equiv kg-1
same,Excretion,[13],8.34 mg/kg
same,Na+ excretion,[8],8.1 m equiv kg-1
same,Na+ excretion,[10],13.2 m equiv kg-1
same,Excretion,[11],1.32 mg/kg
same,Na+ excretion,[14],7.6 m equiv kg-1
same,ED6,[2]; 50 mg/kg,2.95 mg/kg
same,ED5,[3]; 30 mg/kg,0.71 mg/kg
O=C(O)C1Cc2cc3c(-c4ccccc4F)noc3c(Cl)c2O1 (stereo in doubt; 30) [listing 1 of 2 here],Excretion,[15],8.32 mg/kg
same,Na+ excretion,[7],2.8 m equiv kg-1
same,Na+ excretion,[8],3.2 m equiv kg-1
same,Excretion,[16],1.25 mg/kg
same,Na+ excretion,[10],3.5 m equiv kg-1
same,Na+ excretion,[14],0.62 m equiv kg-1
O=C(O)C1Cc2cc3c(-c4ccccc4F)noc3c(Cl)c2O1 (stereo in doubt; 30) [listing 2 of 2 here],ED6,[4],inactive
same,ED5,[6],inactive
C=C(CC)C(=O)c1ccc(OCC(=O)O)c(Cl)c1Cl [ETHACRYNIC ACID],Na+ excretion,[17],3.2 mequiv/kg
same,Na+ excretion,[18],2.9 mequiv/kg
same,Na+ excretion,[19],5.9 mequiv/kg
NS(=O)(=O)c1cc(C(=O)O)c(NCc2ccco2)cc1Cl [FUROSEMIDE],Na+ excretion,[7],3.7 m equiv kg-1
same,ED2,[5],9.5 mg/kg
same,Na+ excretion,[8],7.9 m equiv kg-1
same,Na+ excretion,[10],11.5 m equiv kg-1
same,Excretion,[11],0.7 mg/kg
same,Na+ excretion,[14],5.23 m equiv kg-1
same,Excretion,[12],4.03 mg/kg
same,ED6,[2],5 mg/kg
same,ED5,[3],3.5 mg/kg
NS(=O)(=O)c1cc2c(cc1Cl)NCNS2(=O)=O [HYDROCHLOROTHIAZIDE],Na+ excretion,[20],6.7 m equiv kg-1
same,Na+ excretion,[21],4.5 m equiv kg-1
CC1(c2ccccc2)Cc2cc(OCC(=O)O)c(Cl)c(Cl)c2C1=O (configuration not stated) [INDACRINONE],Na+ excretion,[22],12.6 m equiv kg-1
same,Na+ excretion,[23],8 m equiv kg-1
same,Excretion,[24],0.71 mg/kg
same,ED2,[5],5.2 mg/kg
same,Na+ excretion,[18],4 m equiv kg-1
same,Na+ excretion,[25],1.44 m equiv kg-1
same,Excretion,[12],9.53 mg/kg
same,ED6,[2],4.4 mg/kg
same,ED5,[3],7.64 mg/kg
